# Test results reported in ChEMBL document CHEMBL4808210, “Mapping Chromone-3-Phenylcarboxamide Pharmacophore: Quid Est Veritas?” (J Med Chem, 2021).
# The source made the active and inactive calls. The rule behind the calls is not given here.
# Key:
# MAO-A = target: T1, MAO-A (Homo sapiens, UniProt P21397); test: (§1) Inhibition of recombinant human MAO-A expressed in baculovirus infected BTI-TN- 5B1-4 insect cells at 10 uM using kynuramine as substrate preincubated for 10 mins in presence of substrate followed by enzyme addition and measured every minute for 30 mins by spectrophotometry analysis relative to control; settings: probe kynuramine, time 40 min
# T1 sequence (P21397 whole entry): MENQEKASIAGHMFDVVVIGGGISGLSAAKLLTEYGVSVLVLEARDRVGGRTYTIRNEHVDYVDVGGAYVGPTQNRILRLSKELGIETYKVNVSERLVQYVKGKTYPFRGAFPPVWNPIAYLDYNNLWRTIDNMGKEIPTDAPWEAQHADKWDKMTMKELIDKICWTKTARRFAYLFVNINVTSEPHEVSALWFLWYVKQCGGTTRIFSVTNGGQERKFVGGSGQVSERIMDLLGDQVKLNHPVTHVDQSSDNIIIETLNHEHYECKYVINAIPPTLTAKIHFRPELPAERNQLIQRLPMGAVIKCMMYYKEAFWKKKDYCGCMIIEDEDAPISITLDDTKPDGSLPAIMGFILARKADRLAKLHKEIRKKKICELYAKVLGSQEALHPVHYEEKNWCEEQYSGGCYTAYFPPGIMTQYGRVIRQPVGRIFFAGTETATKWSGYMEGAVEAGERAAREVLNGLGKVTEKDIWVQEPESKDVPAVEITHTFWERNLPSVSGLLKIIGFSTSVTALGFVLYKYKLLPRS
# Procedure, shortened: (§2)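 Recombinant hMAO-A and hMAO-B were assayed with kynuramine as substrate. Percent inhibition was taken at 10 μM, the highest concentration tested. Where the hMAO-A IC₅₀ was not reached, it was taken as 10 μM.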
# [1] = target: T2, Amine oxidase [flavin-containing] B (Homo sapiens, UniProt P27338); test: as §1, with “MAO-B” for “MAO-A”; settings: BTI-TN-5B1-4, human, 0.5 h, time 40 min; procedure, shortened: as §2
# T2 sequence (P27338 whole entry): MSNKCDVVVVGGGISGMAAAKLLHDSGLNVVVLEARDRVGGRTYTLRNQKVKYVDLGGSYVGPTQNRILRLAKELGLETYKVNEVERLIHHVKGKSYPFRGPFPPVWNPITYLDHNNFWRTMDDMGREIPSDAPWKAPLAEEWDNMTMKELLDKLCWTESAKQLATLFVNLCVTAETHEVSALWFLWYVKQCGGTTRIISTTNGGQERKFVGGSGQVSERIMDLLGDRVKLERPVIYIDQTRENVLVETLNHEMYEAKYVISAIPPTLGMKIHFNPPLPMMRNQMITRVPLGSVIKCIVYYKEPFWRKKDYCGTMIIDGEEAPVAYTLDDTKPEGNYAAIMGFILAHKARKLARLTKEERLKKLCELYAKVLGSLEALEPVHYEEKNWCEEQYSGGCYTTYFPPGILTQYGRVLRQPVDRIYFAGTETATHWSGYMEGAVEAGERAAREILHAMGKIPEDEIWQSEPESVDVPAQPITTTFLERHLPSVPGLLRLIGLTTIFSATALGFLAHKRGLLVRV
# [2] = target: T3, Amine oxidase [flavin-containing] A (Homo sapiens, UniProt P21397); test: Inhibition of recombinant human MAO-A expressed in baculovirus infected BTI-TN- 5B1-4 insect cells using kynuramine as substrate preincubated for 10 mins in presence of substrate followed by enzyme addition and measured every minute for 30 mins by spectrophotometry analysis; procedure, shortened: as §2
# T3 sequence (P21397 whole entry): T1 sequence (P21397 whole entry)
# [3] = target: T2, Amine oxidase [flavin-containing] B; test: Inhibition of recombinant human MAO-B expressed in baculovirus infected BTI-TN- 5B1-4 insect cells using kynuramine as substrate preincubated for 10 mins in presence of substrate followed by enzyme addition and measured every minute for 30 mins by spectrophotometry analysis; assay type: cell-based
# Homo sapiens = organism: Homo sapiens; test: Selectivity index, ratio of IC50 for recombinant human MAO-A expressed in baculovirus infected BTI-TN- 5B1-4 insect cells to IC50 for recombinant human MAO-B expressed in baculovirus infected BTI-TN- 5B1-4 insect cells using kynuramine as substrate preincubated for 10 mins in presence of substrate followed by enzyme addition and measured every minute for 30 mins by spectrophotometry analysis; procedure, shortened: as §2
# SH-SY5Y [4] = test: Cytotoxicity against human SH-SY5Y cells assessed as effect on NR uptake at 1 to 10 uM measured after 24 hrs by neutral red uptake assay; assay type: cell-based; settings: dose 1-10 µM
# Procedure, shortened: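 Differentiated SH-SY5Y cells were exposed to compounds at 1 and 10 μM for 24 h. Lysosomal activity was read as neutral red dye uptake and compared with untreated cells. Mean ± SEM of at least three independent experiments run in triplicate.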
# Caco-2 [5] = test: Cytotoxicity against human Caco-2 cells assessed as effect on cell viability at 1 to 10 uM measured after 24 hrs by MTT assay; assay type: cell-based; settings: caco-2, 24 h, dose 1-10 µM
# Procedure, shortened: (§3)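 Caco-2 cells, and SH-SY5Y cells first differentiated toward a dopaminergic-like phenotype, were treated for 24 h with compounds at 1 and 10 μM. Metabolic activity was read as MTT reduction to formazan, relative to untreated cells. Mean ± SEM of at least three independent experiments, each in triplicate.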
# SH-SY5Y [6] = test: Cytotoxicity against human SH-SY5Y cells assessed as reduction in cell viability at 10 uM measured after 24 hrs by MTT assay relative to control; assay type: cell-based; procedure, shortened: as §3
# HUVEC [7] = test: Cytotoxicity against HUVEC cells at 10 uM incubated for 24 to 48 hrs by Celltiter-Glo assay relative to control; assay type: cell-based; settings: human, time 24-48 hrs
# Procedure, shortened: (§4)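 Cells (HEK-293, HUVEC, MCF-7) exposed to test compounds at 10 μM for 24 h; cytotoxicity read in triplicate with a luminescence kit measuring intracellular ATP levels.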
# HEK293 [8] = test: Cytotoxicity against HEK293 cells at 10 uM incubated for 24 to 48 hrs by Celltiter-Glo assay relative to control; assay type: cell-based; settings: human, hek293, 10 µM, time 24-48 hrs; procedure, shortened: as §4
# MCF7 [9] = test: Cytotoxicity against human MCF7 cells at 10 uM incubated for 24 to 48 hrs by Celltiter-Glo assay relative to control; assay type: cell-based; settings: mcf7, 10 µM, time 24-48 hrs; procedure, shortened: as §4
# HUVEC [10] = test: Cytotoxicity against HUVEC cells incubated for 24 to 48 hrs by Celltiter-Glo assay; assay type: cell-based, Homo sapiens; settings: huvec
# HEK293 [11] = test: Cytotoxicity against HEK293 cells incubated for 24 to 48 hrs by Celltiter-Glo assay; assay type: cell-based, Homo sapiens
# MCF7 [12] = test: Cytotoxicity against human MCF7 cells incubated for 24 to 48 hrs by Celltiter-Glo assay; assay type: cell-based
# hERG = hERG (Homo sapiens, UniProt Q12809); test: Inhibition of human ERG at 10 uM incubated for 2 hrs by fluorescence polarization assay relative to control
# Sequence of hERG (Q12809 whole entry): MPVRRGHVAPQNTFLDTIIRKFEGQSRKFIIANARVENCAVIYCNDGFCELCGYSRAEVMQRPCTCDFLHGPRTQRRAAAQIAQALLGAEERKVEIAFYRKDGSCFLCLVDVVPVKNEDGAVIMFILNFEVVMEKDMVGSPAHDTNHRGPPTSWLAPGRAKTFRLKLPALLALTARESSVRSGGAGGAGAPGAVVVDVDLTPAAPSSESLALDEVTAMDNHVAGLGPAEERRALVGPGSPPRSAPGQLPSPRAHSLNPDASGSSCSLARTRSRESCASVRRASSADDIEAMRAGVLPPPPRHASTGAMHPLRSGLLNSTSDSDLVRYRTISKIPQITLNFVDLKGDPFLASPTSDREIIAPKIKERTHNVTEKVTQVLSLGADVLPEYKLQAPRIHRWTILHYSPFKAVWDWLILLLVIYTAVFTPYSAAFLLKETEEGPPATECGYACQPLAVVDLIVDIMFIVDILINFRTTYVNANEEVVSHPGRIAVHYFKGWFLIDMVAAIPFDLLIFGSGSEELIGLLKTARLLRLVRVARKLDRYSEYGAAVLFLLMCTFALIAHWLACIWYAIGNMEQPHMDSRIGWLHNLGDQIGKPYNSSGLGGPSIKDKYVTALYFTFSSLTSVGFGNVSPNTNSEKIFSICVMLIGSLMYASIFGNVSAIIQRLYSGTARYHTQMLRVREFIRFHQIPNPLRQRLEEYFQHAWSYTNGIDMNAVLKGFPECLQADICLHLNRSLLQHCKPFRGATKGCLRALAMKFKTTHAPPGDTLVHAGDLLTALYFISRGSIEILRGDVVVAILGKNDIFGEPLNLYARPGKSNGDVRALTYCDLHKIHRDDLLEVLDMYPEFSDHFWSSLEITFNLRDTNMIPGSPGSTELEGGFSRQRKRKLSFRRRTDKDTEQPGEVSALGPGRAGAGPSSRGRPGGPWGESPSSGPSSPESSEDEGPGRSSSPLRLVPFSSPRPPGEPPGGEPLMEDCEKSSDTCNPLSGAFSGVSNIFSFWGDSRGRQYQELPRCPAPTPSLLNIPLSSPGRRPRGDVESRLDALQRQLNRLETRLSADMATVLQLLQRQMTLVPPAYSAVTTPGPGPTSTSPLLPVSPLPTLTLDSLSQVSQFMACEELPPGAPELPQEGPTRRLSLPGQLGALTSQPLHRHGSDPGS
# Procedure, shortened: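 hERG binding was measured by fluorescence polarization, using a homogenized membrane preparation containing hERG plus a fluorescent tracer. A drop in FP signal from tracer displacement was read as inhibition. Compounds were tested at 10 μM.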
# [13] = target: ATP-dependent translocase ABCB1 (Homo sapiens, UniProt P08183); test: Modulation of P-gp-mediated Rhodamine-123 efflux in human Caco-2 cells assessed as Rhodamine-123 accumulation at 10 uM pretreated for 30 mins in presence or absence of Zos followed by Rho-123 addition and measured after 90 mins by fluorescence spectroscopy; assay type: cell-based; settings: caco-2, 2 h, time 120 min
# Sequence of ATP-dependent translocase ABCB1 (P08183 whole entry): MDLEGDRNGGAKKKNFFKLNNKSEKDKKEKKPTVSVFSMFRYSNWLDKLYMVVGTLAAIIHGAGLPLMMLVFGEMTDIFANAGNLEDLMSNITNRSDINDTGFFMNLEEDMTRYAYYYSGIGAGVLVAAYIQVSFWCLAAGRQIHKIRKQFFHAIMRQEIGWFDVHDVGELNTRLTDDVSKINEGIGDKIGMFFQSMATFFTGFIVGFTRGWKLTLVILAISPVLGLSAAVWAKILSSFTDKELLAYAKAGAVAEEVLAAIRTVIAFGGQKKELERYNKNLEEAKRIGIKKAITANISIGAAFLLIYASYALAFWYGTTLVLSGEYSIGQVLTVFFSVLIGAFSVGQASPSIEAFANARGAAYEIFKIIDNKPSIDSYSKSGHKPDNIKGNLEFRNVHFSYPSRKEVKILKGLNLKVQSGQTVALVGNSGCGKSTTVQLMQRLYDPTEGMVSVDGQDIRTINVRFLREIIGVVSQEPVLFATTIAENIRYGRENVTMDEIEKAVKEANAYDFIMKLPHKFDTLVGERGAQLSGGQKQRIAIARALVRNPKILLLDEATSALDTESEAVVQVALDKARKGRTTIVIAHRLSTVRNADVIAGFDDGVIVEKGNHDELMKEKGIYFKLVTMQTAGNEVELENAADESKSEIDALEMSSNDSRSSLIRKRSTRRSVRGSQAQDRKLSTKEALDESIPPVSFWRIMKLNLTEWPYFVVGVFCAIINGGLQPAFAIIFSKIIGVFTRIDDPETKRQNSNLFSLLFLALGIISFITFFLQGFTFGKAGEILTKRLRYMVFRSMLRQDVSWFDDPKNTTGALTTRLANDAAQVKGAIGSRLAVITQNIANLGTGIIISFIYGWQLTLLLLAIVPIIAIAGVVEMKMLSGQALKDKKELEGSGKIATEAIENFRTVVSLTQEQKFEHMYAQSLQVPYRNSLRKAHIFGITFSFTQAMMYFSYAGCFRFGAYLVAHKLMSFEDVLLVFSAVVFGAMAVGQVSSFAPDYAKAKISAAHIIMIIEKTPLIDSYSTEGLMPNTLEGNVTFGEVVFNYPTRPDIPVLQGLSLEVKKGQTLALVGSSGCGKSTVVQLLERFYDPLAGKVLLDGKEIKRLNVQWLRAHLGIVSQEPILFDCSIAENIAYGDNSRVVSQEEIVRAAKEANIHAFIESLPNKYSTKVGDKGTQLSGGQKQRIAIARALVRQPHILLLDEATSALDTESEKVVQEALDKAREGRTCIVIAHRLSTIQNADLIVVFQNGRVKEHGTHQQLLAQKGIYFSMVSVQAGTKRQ
# Procedure, shortened: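 Caco-2 cells were exposed to compounds at 10 μM during incubation with the P-gp substrate rhodamine 123 (5 μM). Zosuquidar served as the specific P-gp inhibitor. Cellular rhodamine 123 was read by fluorescence spectroscopy. Mean ± SEM of at least three independent experiments in triplicate.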
# SH-SY5Y [14] = test: Protection against iron(III)-induced damage in human SH-SY5Y cells assessed as increase in lysosomal activity at 1 to 10 uM pretreated for 30 mins followed by iron(III) treatment at 1000 uM after 24 hrs by NR uptake assay; assay type: functional, cell-based; settings: dose 1-10 µM, time 24.5 hrs
# Procedure, shortened: (§5)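 Differentiated SH-SY5Y cells were pretreated with compounds at 1 or 10 μM for 30 min, then exposed to iron(III) at 1000 or 1500 μM for 24 h. Viability was read by neutral red uptake. Mean ± SD of three independent experiments, two-way ANOVA.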
# SH-SY5Y [15] = test: Protection against iron(III)-induced damage in human SH-SY5Y cells assessed as increase in lysosomal activity at 1 to 10 uM pretreated for 30 mins followed by iron(III) treatment at 1500 uM after 24 hrs by NR uptake assay; assay type: functional, cell-based; settings: dose 1-10 µM, time 24.5 hrs; procedure, shortened: as §5
# [16] = target: T2, Amine oxidase [flavin-containing] B; test: Time dependent inhibition of recombinant human MAO-B expressed in baculovirus infected BTI-TN- 5B1-4 insect cells assessed as increase in enzyme activity at IC80 measured after 120 mins; settings: bti-tn-5b1-4, 2 h
# [17] = Solubility of the compound in phosphate buffer at > 10 uM; assay type: physicochemical
# SH-SY5Y [18] = test: Cytotoxicity against human SH-SY5Y cells assessed as reduction in cell viability at 1 uM measured after 24 hrs by MTT assay relative to control; assay type: cell-based; procedure, shortened: as §3
# Caco-2 [19] = test: Cytotoxicity against human Caco-2 cells assessed as reduction in cell viability at 10 uM measured after 24 hrs by MTT assay relative to control; assay type: cell-based; settings: caco-2, 24 h; procedure, shortened: as §3
Compound,"inhibition at 0.5 h, 10 µM (MAO-A) [%]",IC50 [3] [nM],Ratio IC50 (Homo sapiens),Activity (SH-SY5Y [4]),Activity (Caco-2 [5]),Activity (SH-SY5Y [6]) [%],also measured
Cc1ccc(NC(=O)C2=Cc3ccccc3OC2)cc1C,,45.7,300,Non-Toxic,Non-Toxic,,IC50 [2]: 13700 nM
O=C(Nc1cccc(Cl)c1)c1coc2ccccc2c1=O,,,,Non-Toxic,Non-Toxic,< 85,"Activity (HUVEC [7]): < 10%; Activity (HEK293 [8]): < 10%; Activity (MCF7 [9]): < 10%; IC50 (HUVEC [10]): Not Active; IC50 (HEK293 [11]): Not Active; IC50 (MCF7 [12]): Not Active; inhibition at 2 h, 10 µM (hERG): < 10%; Activity [13]: Not Active; Activity (SH-SY5Y [14]): inactive; Activity (SH-SY5Y [15]): inactive"
C[C@H](NCc1ccc(OCc2cccc(F)c2)cc1)C(N)=O [SAFINAMIDE],30.5,,,,,,TDI [16]: Active
O=C(Nc1ccc(Cl)c(Cl)c1)c1cc2ccccc2oc1=O,,,,,,,solubility [17]: Insoluble
O=C(Nc1cccc(Cl)c1)C1COc2ccccc2C1 (configuration not stated),10.9,957,> 10.4,,,,
O=C(Nc1cccc(Cl)c1)c1cc2ccccc2oc1=O,13.5,10.2,> 985,Non-Toxic,,71.8,Activity (SH-SY5Y [18]): 79.5%; Activity (Caco-2 [19]): 93.5%
Cc1ccc(NC(=O)c2csc3ccccc3c2=O)cc1C,0.2,3.35,> 2990,Non-Toxic,Non-Toxic,,
Cc1ccc(NC(=O)c2coc3ccccc3c2=O)cc1C,,,,Non-Toxic,Non-Toxic,< 85,"Activity (HUVEC [7]): < 10%; Activity (HEK293 [8]): < 10%; Activity (MCF7 [9]): < 10%; IC50 (HUVEC [10]): Not Active; IC50 (HEK293 [11]): Not Active; IC50 (MCF7 [12]): Not Active; inhibition at 2 h, 10 µM (hERG): < 10%; Activity [13]: Not Active; Activity (SH-SY5Y [14]): inactive; Activity (SH-SY5Y [15]): inactive"

# Now from value to molecule, other results behind:
"inhibition at 0.5 h, 10 µM (MAO-A) [%]",IC50 [3] [nM],Compound,Ratio IC50 (Homo sapiens),Activity (SH-SY5Y [4]),Activity (Caco-2 [5]),Activity (SH-SY5Y [6]) [%],also measured
1.32,,Cc1ccc(NC(=O)c2cc3ccccc3[nH]c2=O)cc1C,,,,,inhibition at 10 µM [1]: 8.1%
26.8,,Cc1ccc(NC(=O)c2cc3ccccc3oc2=O)cc1C,,Non-Toxic,Non-Toxic,< 85,
7.65,,Cc1ccc(NC(=O)c2cc3ccccc3n(C)c2=O)cc1C,,,,,inhibition at 10 µM [1]: 21%
